Data from article PMC10234138 (Journal of Enzyme Inhibition and Medicinal Chemistry, 2023).
Several values for one entry are separate records, joined by “and”; a condition that tells them apart may be missing. Identical values can stand only once.

What was measured:
[1] = system: Panc-1 (pancreas cancer cell line); assay: Antiproliferative assay, Panc-1; format: cell-based; settings: Homo sapiens, PANC-1, read-out: Antiproliferative activity IC50 ± SEM, Panc-1
[2] = system: HT-29 (colon cancer cell line); assay: Antiproliferative assay, HT-29; format: cell-based; settings: Homo sapiens, HT-29, read-out: Antiproliferative activity IC50 ± SEM, HT-29
[3] = Cell viability assay; format: cell-based; settings: human, MCF-10A mammary gland epithelial cells
[4] = system: four cancer cell lines (A-549, MCF-7, Panc-1, HT-29); assay: Antiproliferative assay, average over four cancer cell lines; format: cell-based, human; settings: for GI50: Homo sapiens, read-out: Antiproliferative activity, Average (GI50)
[5] = system: A-549 (epithelial cancer cell line); assay: Antiproliferative assay, A-549; format: cell-based; settings: Homo sapiens, A549, read-out: Antiproliferative activity IC50 ± SEM, A-549
[6] = system: MCF-7 (breast cancer cell line); assay: Antiproliferative assay, MCF-7; format: cell-based; settings: Homo sapiens, MCF7, read-out: Antiproliferative activity IC50 ± SEM, MCF-7
[7] = system: Caspase-3; assay: Caspase-3 assay in Panc-1; format: cell-based, human; settings: Panc-1 cells; for Caspase-3 Fold change: vs control untreated cells
[8] = system: Caspase-8; assay: Caspase-8 assay in Panc-1; format: cell-based, human; settings: Panc-1 cells; for Caspase-8 Fold change: vs control untreated cells
[9] = biological target: EGFR^WT (Homo sapiens, UniProt P00533); assay: EGFR inhibitory assay; format: biochemical
[10] = biological target: EGFR^T790M (Homo sapiens, UniProt P00533, T790M); assay: biochemical
[11] = system: Bax; assay: Bax assay in Panc-1; format: cell-based, human; settings: Panc-1 cells; for Bax Fold change: vs control untreated cells
Summary of the method: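 Bax protein in treated Panc-1 cells, read as concentration in pg/mL. Fold induction is relative to untreated Panc-1 control cells. Staurosporine serves as reference compound.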

[12] = system: Bcl-2; assay: Bcl-2 assay in Panc-1; format: cell-based, human; settings: Panc-1 cells; for Bcl-2 Fold reduction: vs control untreated cells
[13] = antiproliferative, four cancer cell lines

EGFR^WT, sequence (P00533 669-1210): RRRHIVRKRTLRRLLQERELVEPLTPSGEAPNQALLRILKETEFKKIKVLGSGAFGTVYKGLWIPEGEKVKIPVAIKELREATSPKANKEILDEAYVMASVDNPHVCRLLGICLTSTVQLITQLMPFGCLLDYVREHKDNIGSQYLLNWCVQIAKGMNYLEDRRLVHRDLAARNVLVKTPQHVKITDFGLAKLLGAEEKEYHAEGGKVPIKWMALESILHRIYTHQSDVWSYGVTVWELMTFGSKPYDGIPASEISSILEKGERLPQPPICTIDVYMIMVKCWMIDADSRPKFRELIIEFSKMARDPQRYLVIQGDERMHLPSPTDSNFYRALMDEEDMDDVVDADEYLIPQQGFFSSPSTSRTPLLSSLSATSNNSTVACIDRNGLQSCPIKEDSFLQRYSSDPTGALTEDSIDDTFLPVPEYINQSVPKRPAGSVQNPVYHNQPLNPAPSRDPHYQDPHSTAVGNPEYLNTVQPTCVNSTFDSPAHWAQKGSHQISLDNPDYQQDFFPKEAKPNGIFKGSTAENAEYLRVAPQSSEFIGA
EGFR^T790M, sequence (P00533 25-1210 T790M): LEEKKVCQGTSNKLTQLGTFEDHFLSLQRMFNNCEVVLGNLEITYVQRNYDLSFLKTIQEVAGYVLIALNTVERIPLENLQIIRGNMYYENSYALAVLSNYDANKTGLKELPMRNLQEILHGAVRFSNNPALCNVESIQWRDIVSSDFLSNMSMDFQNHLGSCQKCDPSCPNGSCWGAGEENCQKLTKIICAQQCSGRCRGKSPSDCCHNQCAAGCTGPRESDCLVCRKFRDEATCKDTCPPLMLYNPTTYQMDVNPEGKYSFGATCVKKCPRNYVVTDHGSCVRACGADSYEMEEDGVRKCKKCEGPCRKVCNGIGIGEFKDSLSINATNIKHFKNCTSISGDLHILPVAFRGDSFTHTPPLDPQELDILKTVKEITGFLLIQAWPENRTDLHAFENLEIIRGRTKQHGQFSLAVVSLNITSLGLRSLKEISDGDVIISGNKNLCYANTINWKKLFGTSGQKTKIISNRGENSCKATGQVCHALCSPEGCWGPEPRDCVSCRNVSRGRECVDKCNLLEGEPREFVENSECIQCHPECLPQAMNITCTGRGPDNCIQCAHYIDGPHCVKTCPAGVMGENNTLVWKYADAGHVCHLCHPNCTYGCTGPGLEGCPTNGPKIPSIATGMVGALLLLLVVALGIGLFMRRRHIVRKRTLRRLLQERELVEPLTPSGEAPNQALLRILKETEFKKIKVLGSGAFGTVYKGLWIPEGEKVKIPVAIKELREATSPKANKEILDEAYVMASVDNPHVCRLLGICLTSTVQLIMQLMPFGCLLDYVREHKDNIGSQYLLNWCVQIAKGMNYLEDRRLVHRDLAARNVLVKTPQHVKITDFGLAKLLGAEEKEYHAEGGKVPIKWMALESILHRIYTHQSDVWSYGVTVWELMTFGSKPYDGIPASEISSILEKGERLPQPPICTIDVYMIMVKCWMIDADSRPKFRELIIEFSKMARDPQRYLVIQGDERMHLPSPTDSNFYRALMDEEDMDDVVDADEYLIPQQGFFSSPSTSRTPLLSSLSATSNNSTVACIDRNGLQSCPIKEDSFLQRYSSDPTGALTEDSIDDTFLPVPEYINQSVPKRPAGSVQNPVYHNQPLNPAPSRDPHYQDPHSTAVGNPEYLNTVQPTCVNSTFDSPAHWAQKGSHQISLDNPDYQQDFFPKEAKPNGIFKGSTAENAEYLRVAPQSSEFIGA

Row | SMILES | IC50 [1] [nM] | IC50 [2] [nM] | viability at 96 h, 50 µM [3] [%] | GI50 [4] [nM] | IC50 [5] [nM] | IC50 [6] [nM] | Caspase-3 Conc [7] [pg/mL] | Caspase-8 Conc [8] [ng/mL] | Caspase-8 Fold change [8] | IC50 [9] [nM] | IC50 [10] [nM] | Bax Conc [11] | Bax Fold change [11] | Bcl-2 Conc [12] [ng/mL] | Bcl-2 Fold reduction [12] | fold less potent than compound 5f (GI50) [4, 13] [fold] | Caspase-3 Fold change [7] | Caspase-3 Fold change ([7]; listed as 5 g) | Bax Conc ([11]; listed as 5 g) [pg/mL] | fold more potent than compound 5b (GI50) [4, 13] [fold]
1 | CO/C=C/c1c(C(=O)NCc2ccccc2)[nH]c2ccc(Cl)cc12 [Compound 6c, (E)-N-benzyl-5-chloro-3-(2-methoxyvinyl)-1H-indole-2-carboxamide] | 62 ± 6 | 64 ± 6 | 85 | 66 | 67 ± 6 | 69 ± 6 | – | – | – | – | – | – | – | – | – | – | – | – | – | –
2 | CO/C=C/c1c(C(=O)NCCc2ccc(N3CCCC3)cc2)[nH]c2ccc(Cl)cc12 [Compound 5e, (E)-5-chloro-3-(2-methoxyvinyl)-N-(4-(pyrrolidin-1-yl)phenethyl)-1H-indole-2-carboxamide] | 67 ± 7 | 71 ± 7 | 90 | 70 | 70 ± 7 | 73 ± 7 | – | – | – | – | – | – | – | – | – | – | – | – | – | –
3 | CO/C=C/c1c(C(=O)NC2c3ccccc3-c3ccccc32)[nH]c2ccc(Cl)cc12 [Compound 6b, (E)-5-chloro-N-(9H-fluoren-9-yl)-3-(2-methoxyvinyl)-1H-indole-2-carboxamide] | 97 ± 10 | 104 ± 10 | 87 | 102 | 102 ± 10 | 105 ± 10 | – | – | – | – | – | – | – | – | – | – | – | – | – | –
4 | CO/C=C/c1c(C(=O)NCCc2ccc(N3CCCC3C)cc2)[nH]c2ccc(Cl)cc12 (stereo not drawn) [Compound 5f, (E)-5-chloro-3-(2-methoxyvinyl)-N-(4-(2-methylpyrrolidin-1-yl)phenethyl)-1H-indole-2-carboxamide] | 27 ± 3 | 30 ± 3 | 87 | 29 | 28 ± 3 | 30 ± 3 | 560.2 ± 5.0 | 2.10 | 25 | 68 ± 4 | 9.5 ± 2 | 305 pg/mL and 305.50 pg/mL | 37 | 0.80 | 6 | – | – | – | – | –
5 | CO/C=C/c1c(C(=O)NCCc2ccccc2)[nH]c2ccc(Cl)cc12 [Compound 5a, (E)-5-Chloro-3–(2-methoxyvinyl)-N-phenethyl-1H-indole-2-carboxamide] | 73 ± 7 | 75 ± 8 | 91 | 76 | 75 ± 8 | 79 ± 8 | – | – | – | – | – | – | – | – | – | 2.5 | – | – | – | –
6 | CO/C=C/c1c(C(=O)NCCc2ccc(N(C)C)cc2)[nH]c2ccc(Cl)cc12 [Compound 5d, (E)-5-chloro-N-(4-(dimethylamino)phenethyl)-3-(2-methoxyvinyl)-1H-indole-2-carboxamide] | 35 ± 3 | 38 ± 4 | 89 | 36 | 34 ± 4 | 38 ± 3 | – | – | – | 85 ± 5 | – | – | – | – | – | – | – | – | – | –
7 | CN[C@@H]1C[C@H]2O[C@@](C)([C@@H]1OC)n1c3ccccc3c3c4c(c5c6ccccc6n2c5c31)C(=O)NC4 [Staurosporine, reference compound] | – | – | – | – | – | – | 503.2 ± 4.0 | 1.75 | 21 | – | – | 276 pg/mL and 276.20 pg/mL | – | 0.98 | 5 | – | 7.6 | – | – | –
8 | CO/C=C/c1c(C(=O)NCCc2ccc(N3CCCCC3)cc2)[nH]c2ccc(Cl)cc12 [Compound 5b, (E)-5-chloro-3–(2-methoxyvinyl)-N-(4-(piperidin-1-yl)phenethyl)-1H-indole-2-carboxamide] | 75 ± 7 | 78 ± 7 | 89 | 77 | 76 ± 7 | 79 ± 7 | – | – | – | – | – | – | – | – | – | – | – | – | – | –
9 | O=c1c2[nH]c3ccc(Cl)cc3c2ccn1CCc1ccc(N2CCCCC2)cc1 [Compound 7b, 6-chloro-2–(4-(piperidin-1-yl)phenethyl)-2,9-dihydro-1H-pyrido[3,4-b]indol-1-one] | 55 ± 5 | 57 ± 6 | 89 | 57 | 57 ± 6 | 59 ± 6 | – | – | – | – | – | – | – | – | – | – | – | – | – | –
10 | CO/C=C/c1c(C(=O)N2CCC(Cc3ccccc3)CC2)[nH]c2ccc(Cl)cc12 [Compound 6e, (E)-(4-benzylpiperidin-1-yl)(5-chloro-3–(2-methoxyvinyl)-1H-indol-2-yl) methanone] | 43 ± 4 | 45 ± 5 | 91 | 45 | 45 ± 5 | 47 ± 5 | – | – | – | 98 ± 7 | – | – | – | – | – | – | – | – | – | –
11 | CO/C=C/c1c(C(=O)NCCc2ccc(N3CCOCC3)cc2)[nH]c2ccc(Cl)cc12 [Compound 5g, (E)-5-chloro-3-(2-methoxyvinyl)-N-(4-morpholinophenethyl)-1H-indole-2-carboxamide] | 30 ± 3 | 32 ± 3 | 89 | 31 | 30 ± 3 | 32 ± 3 | 542.5 ± 5.0 | 1.97 | 23 | 74 ± 5 | 11.9 ± 3 | 299.40 pg/mL | 36 | 0.84 | 6 | – | 8.3 | approximately 8 | 299 | –
12 | CO/C=C/c1c(C(=O)NCCc2cccc(N3CCCCC3)c2)[nH]c2ccc(Cl)cc12 [Compound 5c, (E)-5-chloro-3–(2-methoxyvinyl)-N-(3-(piperidin-1-yl)phenethyl)-1H-indole-2-carboxamide] | 45 ± 5 | 47 ± 5 | 87 | 47 | 45 ± 5 | 49 ± 5 | – | – | – | 102 ± 7 | – | – | – | – | – | – | – | – | – | 1.6
13 | CO/C=C/c1c(C(=O)NCc2nc3ccccc3[nH]2)[nH]c2ccc(Cl)cc12 [Compound 6f, (E)-N-((1H-benzo[d]imidazol-2-yl)methyl)-5-chloro-3–(2-methoxyvinyl)-1H-indole-2-carboxamide] | 38 ± 4 | 42 ± 4 | 89 | 41 | 40 ± 4 | 42 ± 4 | – | – | – | 93 ± 6 | – | – | – | – | – | – | – | – | – | –
14 | CO/C=C/c1c(C(=O)NC(CO)Cc2ccccc2)[nH]c2ccc(Cl)cc12 (stereo not drawn) [Compound 6a, (E)-5-chloro-N-(1-hydroxy-3-phenylpropan-2-yl)-3-(2-methoxyvinyl)-1H-indole-2-carboxamide] | 85 ± 9 | 89 ± 9 | 86 | 89 | 89 ± 9 | 92 ± 9 | – | – | – | – | – | – | – | – | – | – | – | – | – | –
15 | CO/C=C/c1c(C(=O)N2CCN(c3ccccc3)CC2)[nH]c2ccc(Cl)cc12 [Compound 6d, (E)-(5-chloro-3–(2-methoxyvinyl)-1H-indol-2-yl)(4-phenylpiperazin-1-yl) methanone] | 81 ± 8 | 85 ± 8 | 89 | 85 | 85 ± 8 | 87 ± 8 | – | – | – | – | – | – | – | – | – | – | – | – | – | –
16 | C#Cc1cccc(Nc2ncnc3cc(OCCOC)c(OCCOC)cc23)c1 [Erlotinib, reference compound] | 30 ± 3 | 30 ± 3 | – | 33 | 30 ± 3 | 40 ± 3 | – | – | – | – | – | – | – | – | – | – | – | – | – | –
17 | O=c1c2[nH]c3ccc(Cl)cc3c2ccn1CCc1ccccc1 [Compound 7a, 6-chloro-2-phenethyl-2,9-dihydro-1H-pyrido[3,4-b]indol-1-one] | 51 ± 5 | 55 ± 5 | 90 | 54 | 53 ± 5 | 57 ± 5 | – | – | – | – | – | – | – | – | – | – | – | – | – | –
